Article PMC7313255 (Biology of Reproduction, 2020)
pKi: −log10 of the molar value. Values joined by “and” are separate entries in the source; they are usually repeats but may differ in a detail not shown here. Equal values may be shown once. Where a name gives a salt, the structure may show the parent alone. Read-outs that look alike come from different tables or passages of the source. Positions of bridges follow the written chain, without caps; N, C: chain ends. Non-standard residues stand in square brackets, D forms with d. Residues, ends and D or L forms follow the SMILES beside them. Orn = NCCC[C@H](N)C(=O)O; Mpa = O=C(O)CCS

What was measured:
cloned human V1AR = details: read-out: Ki (affinity), cloned human V1AR; two literature values; cited from earlier work
[1] = cited from earlier work
[2] = sheep, epitheliochoral placenta; cited from earlier work
[3] = test system: vasopressin-induced contractions of isolated term-pregnant human myometrium; details: cited from earlier work
[4] = up to 2.5 mg barusiban/kg body weight/day from day 85 of gestation until delivery; cited from earlier work
[5] = quantitative whole-body autoradiography; format: in vivo; details: rat; all sampling times; limit of quantitation 40 pmoles/g; unpublished data
[6] = format: in vitro ADME, human
Summary of the method: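 Term placentas (39–41 weeks, no chorioamnionitis) perfused ex vivo as double-sided open cotyledon at 36.5 °C; fetal flow 2 mL/min, maternal 10 mL/min. Test compound 1.2 µM (1 µg/mL) in perfusate with antipyrine 531 µM co-infused. Fetal venous samples at 1–120 min; Evans blue integrity check. LC-MS/MS for test compound, spectrophotometry for antipyrine; trapezoidal AUC ratio; mean ± SD.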

[7] = test system: oxytocin-induced uterine contractions; details: cited from earlier work
[8] = Placental transfer in rabbits; format: in vivo, New Zealand white rabbits; details: rabbit
Summary of the method: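 Pregnant rabbits (5–6 months, 3.0–4.4 kg) given the radiolabelled test compound by ear-vein bolus daily on gestation days 24–30: mean 3.01 mg/kg, 522 kBq/kg, in 0.9% saline. Three dams per time point killed by barbiturate at 10 min, 1, 3 and 10 h after dosing. Maternal ear-artery blood taken; from one fetus per sex, cardiac blood and tissues taken. Liquid scintillation counting; levels expressed as % of maternal peak.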

[9] = quantitative whole-body autoradiography; format: in vivo; details: marmoset; normally below the limit of quantification; unpublished data
[10] = Placental transfer in cynomolgus monkeys; format: in vivo, cynomolgus monkeys (Macaca fascicularis); details: cynomolgus monkey
Summary of the method: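 Three pregnant monkeys, gestation day 150 ± 1. Test compound infused intravenously (saphenous vein) over 2 h to 300 µg/kg in 5 mL/kg, from a 10 mg/mL stock in 0.04 M acetate pH 4.3 diluted in saline. Maternal brachial plasma taken pre-dose, 1 and 2 h. Umbilical venous plasma and amniotic fluid taken at C-section under ketamine/xylazine. Plasma measured by RIA, amniotic fluid by LC-MS/MS; paired t-test.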

[11] = cited from earlier work; remark: listed apart in the source

In the case of CCOc1ccc(C[C@H]2NC(=O)CCSSC[C@@H](C(=O)N3CCC[C@H]3C(=O)N[C@@H](CCCN)C(=O)NCC(N)=O)NC(=O)[C@H](CC(N)=O)NC(=O)[C@H]([C@@H](C)O)NC(=O)[C@H]([C@@H](C)CC)NC2=O)cc1 [atosiban] ([Mpa][dY](Et)ITNCP[Orn]G-NH2; disulfide 1-6 (inferred); C-terminus assumed), the pKi (cloned human V1AR) is given as 8.46 and 8.33, the placental transfer ([1]; in vivo, pregnant women at term) is given as 12% and the placental transfer [2] is given as “could not be detected”.

In the case of CC(NCCc1ccc(O)cc1)C(O)c1ccc(O)cc1 (centres unmarked) [ritodrine hydrochloride], the placental transfer ([1]; in humans, long-term treatment) is listed as 70% and the placental transfer ([1]; in humans, short-term treatment) is listed as 26%.

In the case of CC[C@@H](C)[C@@H]1NC(=O)[C@H]([C@@H](C)CC)NC(=O)[C@@H](Cc2c[nH]c3ccccc23)NC(=O)CCSCC[C@@H](C(=O)N(C)[C@H](CO)CCCN)NC(=O)[C@H](CC(N)=O)NC1=O [barusiban], the “effect on vasopressin-induced contractions” value [3] is listed as “practically no effect”, the “effects in the mother or offspring” value [4] is listed as “no barusiban-related effects” and the “barusiban in the fetuses (QWBA)” value [5] is listed as under 40 pmol/g. For the same compound, the “AUC ratio of barusiban to antipyrine” value ([6]; ex vivo perfused human cotyledon, mean of ratios ± SD, n = 13, SD) was 36 ± 11%, the “reduction of induced uterine contractions compared with fenoterol” value ([7]; cynomolgus monkey) was “more effective than fenoterol” and the “reduction of oxytocin-induced uterine contractions compared with atosiban” value ([7]; pregnant cynomolgus monkey, action also longer lasting) was “more potent”. The “barusiban level in other fetal tissues as % of the maternal blood” value ([8]; 10 min post-dose, or less than LLOQ) was under 1%, the “barusiban in most fetal tissue samples as % of the maternal peak blood level” value ([8]; 1 h post-dose, or less than LLOQ) was “less than 1%” and the “fetal blood barusiban as % of that after 10 min” value ([8]; 1 h post-dose) was 79.3%. For the same compound, the “fetal blood barusiban as % of the peak maternal level” value ([8]; 1 h post-dose) was 4.2%, the “fetal plasma barusiban as % of the peak maternal level” value ([8]; 1 h post-dose) was 5.0% and the “maternal blood barusiban as % of the maximum level” value ([8]; 1 h post-dose) was 32.8%. The “maternal plasma barusiban as % of the maximum level” value ([8]; 1 h post-dose) was 35.2%, the “maternal blood barusiban as % of its maximum level” value ([8]; 3 h post-dose) was 6.1% and the “maternal plasma barusiban as % of its maximum level” value ([8]; 3 h post-dose) was 7.9%. The “fetal adrenal barusiban as % of the maximal maternal blood level” value ([8]; 10 h post-dose, one adrenal) was 12.0%, the “barusiban in all other fetal tissues as % of peak maternal blood level” value ([8]; 10 h post-dose, or less than LLOQ) was “less than 1%” and the “amniotic fluid barusiban as % of the maximal maternal blood level” value ([8]; 10 h post-dose) was 5.7%. The “fetal blood barusiban as % of initial maternal level” value ([8]; 10 h post-dose) was “less than 2%”, the “fetal plasma barusiban as % of initial maternal level” value ([8]; 10 h post-dose) was “less than 3%” and the “maternal blood barusiban as % of the first determination” value ([8]; 10 h post-dose) was “less than 1%”. For the same compound, the “maternal plasma barusiban as % of the first determination” value ([8]; 10 h post-dose) was “less than 2%”, the “radioactivity in fetal brain (QWBA)” value [9] was under 12 pmoles/g tissue and the “increase of maternal plasma barusiban from 1 h to 2 h” value ([10]; individual values of two animals) was 40.4% and 54.6%. For the same compound, the “mean amniotic barusiban at C-section as % of the maternal plasma after 2 h” value ([10]; iv infusion 2 h to 300 μg/kg, n = 3) was 1.9%, the “decrease of maternal plasma barusiban from 1 h to 2 h” value ([10]; third animal) was 5.0% and the “effect over the placebo group (women who did not deliver within 48 h)” value ([11]; Phase II clinical trial) was “did not demonstrate a statistically significant effect”. For the same compound, the “fetal and neonatal adverse events with maternal barusiban” value ([11]; clinical study, did not differ from placebo) was “very low level of fetal and neonatal adverse events”.

In the case of Cc1cc(=O)n(-c2ccccc2)n1C [antipyrine, reference compound], the “transfer of antipyrine relative to barusiban” value ([6]; human placental single cotyledon, comparator) was “approximately three times greater”.

In the case of O=S(=O)([O-])[O-].[Mg+2] [MgSO4], the placental transfer ([1]; in humans) is listed as “up to 100%”.
